In ChEMBL document CHEMBL5712078, “BRD9 Inhibition, Alone or in Combination with Cytostatic Compounds as a Therapeutic Approach in Rhabdoid Tumors” (Int J Mol Sci, 2017):
pIC50: −log10 of the molar value.

Legend:
CHLA-266 [1] = assay: Induction of cell cycle arrest in human CHLA-266 cells assessed as accumulation of cells at G1 phase at 10 uM incubated for 72 hrs by flow cytometry analysis (reference value: 74.2+/-3.6%); format: functional
Procedure, shortened: (§1)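 Cell cycle. Seeding and 72 h treatment as for the apoptosis assay, with I-BRD9 or BI-9564 at 0, 5, 10 or 20 µM final. A 100 µL cell suspension was stained with DAPI and read by flow cytometry. Percentage of cells in G1, n ≥3, mean ± SD, one-way ANOVA versus control.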

G-401 [2] = assay: Induction of cell cycle arrest in human G-401 cells assessed as accumulation of cells at G1 phase incubated for 72 hrs by flow cytometry analysis; format: functional, cell-based; details: dose 5-20 µM
Procedure, shortened: (§2)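 72 h DAPI flow-cytometry cell-cycle assay. Chla266 in IMDM/20% FBS seeded at 30,000 cells/mL; G401 in DMEM/10% FBS at 10,000 cells/mL; 1 mL/well, 37 °C, 5% CO2. Next day the medium was replaced with inhibitor at final 0, 5, 10 or 20 µM. Cells were harvested, PBS-washed, and the G1 percentage was read. n ≥ 3, mean ± SD, one-way ANOVA vs control.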

G-401 [3] = assay: Anti-proliferative activity against human G-401 cells assessed as cell viability incubated for 72 hrs by MTT assay; format: functional, cell-based; details: G-401, 72 h
Procedure, shortened: (§3)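 MTT proliferation assay. Cells were seeded at 3000 (BT16, KD, G401) or 5000 (BT12, Chla266) cells per well and drug was added after 24 h, final 0.001–100 µM. Read at 72 or 144 h; 144 h wells got fresh medium and drug on day 3. MTT for 3 h, formazan dissolved in isopropanol/0.04 N HCl, absorbance at 570/630 nm. Technical triplicates, ≥3 independent runs, IC50 derived.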

CHLA-266 [4] = assay: Induction of apoptosis in human CHLA-266 cells assessed as necrotic cells at 10 uM incubated for 72 hrs by flow cytometry analysis (Rvb= 5.0+/-0.3 %)
BT-12 [5] = assay: Induction of apoptosis in human BT-12 cells assessed as necrotic cells at 10 uM incubated for 72 hrs by flow cytometry analysis (reference value: 9.1+/-2.8 %); format: functional
Procedure, shortened: (§4)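 Annexin V/PI flow assay. G401 at 10,000 cells/mL and BT12 or Chla266 at 30,000 cells/mL were seeded in 12-well plates. Next day medium was replaced with medium holding I-BRD9 or BI-9564 at 0, 5, 10 or 20 µM final for 72 h. Cells were washed in PBS, stained with FITC-Annexin V and propidium iodide for 15 min in the dark at room temperature, then read by flow cytometry. Percentage of dead cells, n ≥3, mean ± SD, one-way ANOVA versus control.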

CHLA-266 [6] = assay: Induction of cell cycle arrest in human CHLA-266 cells assessed as accumulation of cells at G1 phase at 20 uM incubated for 72 hrs by flow cytometry analysis (reference value: 74.2+/-3.6%); format: functional; procedure, shortened: as §1
BT-12 [7] = assay: Synergistic cytotoxicity against human BT-12 cells assessed as combination index incubated for 72 hrs in presence of vincristine by MTT-based Chou-Talalay method; format: functional
Procedure, shortened: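 MTT combination assay. BT12 in IMDM/20% FBS at 5000 cells/well; G401 in DMEM/10% FBS. Drugs added 24 h after seeding, with I-BRD9 and cytostatic at a fixed 10:1 ratio (final ranges 0.001–100 µM and 0.0001–10 µM). After 72 h: MTT for 3 h, dissolved in isopropanol/0.04 N HCl, read at 570/630 nm. Technical triplicates, ≥3 independent runs; combination index by Chou–Talalay median-effect analysis.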

BT-12 [8] = assay: Anti-proliferative activity against human BT-12 cells assessed as inhibition cell growth incubated for 72 hrs in presence of vincristine by MTT-based Chou-Talalay method; format: functional; details: BT-12, 72 h
Procedure, shortened: (§5)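 Combination MTT assay. I-BRD9 and carboplatin, doxorubicin or vincristine were given together at a fixed 10:1 ratio, with cytostatics 0.0001–10 µM final, added 24 h after seeding. MTT read-out at 570/630 nm after 3 h formazan solubilisation. Combination index from the Chou–Talalay median-effect method: CI <1 synergism, CI >1 antagonism. n ≥3.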

BT-12 [9] = assay: Induction of apoptosis in human BT-12 cells assessed as necrotic cells at 5 uM incubated for 72 hrs by flow cytometry analysis (reference value: 9.1+/-2.8 %); format: functional; procedure, shortened: as §4
BT-12 [10] = assay: Induction of apoptosis in human BT-12 cells assessed as necrotic cells at 20 uM incubated for 72 hrs by flow cytometry analysis (Rvb= 9.1+/-2.8 %); format: functional; procedure, shortened: as §4
BT-12 [11] = assay: Induction of apoptosis in human BT-12 cells assessed as necrotic cells incubated for 72 hrs by flow cytometry analysis; format: functional, cell-based; details: dose 5-20 µM; procedure, shortened: as §4
G-401 [12] = assay: Anti-proliferative activity against human G-401 cells assessed as inhibition cell growth incubated for 72 hrs in presence of carboplatin by MTT-based Chou-Talalay method; format: functional; details: G-401, 72 h; procedure, shortened: as §5
G-401 [13] = assay: Induction of cell cycle arrest in human G-401 cells assessed as accumulation of cells at G1 phase at 5 uM incubated for 72 hrs by flow cytometry analysis (reference value: 46.7+/-1.9%); format: functional; procedure, shortened: as §2
G-401 [14] = assay: Induction of cell cycle arrest in human G-401 cells assessed as accumulation of cells at G1 phase at 10 uM incubated for 72 hrs by flow cytometry analysis (Rvb =46.7+/-1.9 %); format: functional; procedure, shortened: as §2
CHLA-266 [15] = assay: Induction of cell cycle arrest in human CHLA-266 cells assessed as accumulation of cells at G1 phase at 5 uM incubated for 72 hrs by flow cytometry analysis (reference value: 74.2+/-3.6%); format: functional; procedure, shortened: as §1
CHLA-266 [16] = assay: Anti-proliferative activity against human CHLA-266 cells assessed as cell viability incubated for 144 hrs by MTT assay; format: functional, cell-based; details: CHLA-266, 144 h; procedure, shortened: as §3
CHLA-266 [17] = assay: Anti-proliferative activity against human CHLA-266 cells assessed as cell viability incubated for 72 hrs by MTT assay; format: functional, cell-based; details: CHLA-266, 72 h; procedure, shortened: as §3
BT-12 [18] = assay: Induction of cell cycle arrest in human BT-12 cells assessed as accumulation of cells at G1 phase incubated for 72 hrs by flow cytometry analysis; format: functional, cell-based; details: dose 5-20 µM; procedure, shortened: as §1
G-401 [19] = assay: Induction of apoptosis in human G-401 cells assessed as necrotic cells incubated for 72 hrs by flow cytometry analysis; format: functional, cell-based; details: dose 5-20 µM; procedure, shortened: as §4
BT-12 [20] = assay: Induction of cell cycle arrest in human BT-12 cells assessed as accumulation of cells at G1 phase at 10 uM incubated for 72 hrs by flow cytometry analysis (reference value: 69+/-1.9%); format: functional; procedure, shortened: as §1
BT-12 [21] = assay: Induction of cell cycle arrest in human BT-12 cells assessed as accumulation of cells at G1 phase at 20 uM incubated for 72 hrs by flow cytometry analysis (reference value: 69+/-1.9%); format: functional; procedure, shortened: as §1

pIC50 (BT-12 [8]): 4.78
Compound: CCn1cc(-c2cccc(C(F)(F)F)c2)c2sc(C(=N)NC3CCS(=O)(=O)CC3)cc2c1=O
Activity (CHLA-266 [1]): 82.7%
Activity (G-401 [2]): Dose-Dependent Effect
pIC50 (G-401 [3]): 4.87
Activity (CHLA-266 [4]): 11.7%
Activity (BT-12 [5]): 17.6%
Activity (CHLA-266 [6]): 89.3%
CI (BT-12 [7]): 96.1
Activity (BT-12 [9]): 19.9%
Activity (BT-12 [10]): 34.6%
Activity (BT-12 [11]): Dose-Dependent Effect
pIC50 (G-401 [12]): 5.04
Activity (G-401 [13]): 53%
Activity (G-401 [14]): 67.1%
Activity (CHLA-266 [15]): 79.5%
pIC50 (CHLA-266 [16]): 4.61
pIC50 (CHLA-266 [17]): 4.88
Activity (BT-12 [18]): Dose-Dependent Effect
Activity (G-401 [19]): Dose-Dependent Effect
Activity (BT-12 [20]): 80.1%
Activity (BT-12 [21]): 85.6%
